# Results pooled from the literature.
# Compare with care: the assays were run in different laboratories.
# Read-out: cell growth or viability
SMILES,cell line,method,concentration,time,quantity,value
NS(=O)(=O)OC[C@H]1C[C@@H](Nc2ccnc3cc(-c4cccc(SC(F)(F)F)c4)nn23)[C@H](O)[C@@H]1O,HEK-293T,ATP luminescence,,24 h,EC50,0.296 µM
CCN(c1ccc(C)cc1)c1ccc(NC(=O)CN(C)c2ccccc2N2CCCC2=O)cn1,HepG2,ATP luminescence,,48 h,CC50,> 40 µM
OCc1ccc(-c2nn(Cc3ccccc3)c3ccccc23)o1,HepG2,ATP luminescence,,,IC50,7.14 µM
c1cnc2c(c1)ccc1cccnc12,HEK-293T,MTT,12.5 µg/mL,24 h,viability,> 80%
NS(=O)(=O)c1ccc(-c2ccc(Nc3ccc(Cl)cc3)cc2)cc1,HEK-293T,MTT,100 µM,,viability,76%
O=c1c2c([nH]c3cc(Oc4ccc(OC(F)(F)F)cc4)ccc13)CCCC2,HepG2,MTT,,48 h,IC50,> 50 µM
Cc1ccc(N(C)c2ccc(NC(=O)CN(C)c3ccccc3N3CCCC3=O)cc2)nc1,HepG2,ATP luminescence,,48 h,CC50,> 40 µM
NS(=O)(=O)c1ccc(-c2ccc(Nc3ccncc3)cc2)cc1,HEK-293T,MTT,100 µM,,viability,69%
